Measured values published in ChEMBL document CHEMBL4038267, “Antiproliferative Activity of Natural Taiwaniaquinoids and Related Compounds” (J Nat Prod, 2017).

How the values were obtained:
Format in all cases: functional, cell-based
MCF7 = assay: Antiproliferative activity against human MCF7 cells after 3 days by sulforhodamine B assay; details: MCF7, 72 h
In short: (§1)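 Cells from a university core cell-culture facility, grown in DMEM with 10% heat-inactivated FBS, penicillin-streptomycin and 2 mM L-glutamine at 37 °C, 5% CO2, 90% humidity. Seeded at 1 × 10^4 cells/cm2 in quadruplicate, treated after 24 h with increasing concentrations. Fixed in cold 10% TCA, stained with 0.4% sulforhodamine in 1% HOAc, solubilized in 10 mM Tris pH 10.5, OD 492 nm. IC50 by linear interpolation of semilog curves; mean ± SEM, four determinations.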

T84 = assay: Antiproliferative activity against human T84 cells after 3 days by sulforhodamine B assay; details: T84, 72 h; in short: as §1
A549 = assay: Antiproliferative activity against human A549 cells after 3 days by sulforhodamine B assay; details: A549, 72 h; in short: as §1

Compound	IC50 (MCF7)	IC50 (A549)	IC50 (T84)
CC(=O)OC[C@H]1c2c(O)c(C(C)C)cc(O)c2[C@@]2(C)CCCC(C)(C)[C@H]12	36.1 µM	19.4 µM	25 µM
COC1=C(C(C)C)C(=O)C2=C(C1=O)[C@@]1(C)CCCC(C)(C)[C@@H]1C2 [TAIWANIAQUINONE G]	16.8 µM	30.5 µM	14.1 µM
C=C1C2=C(C(=O)C(OC)=C(C(C)C)C2=O)[C@@]2(C)CCCC(C)(C)[C@H]12	12.4 µM	30.9 µM	32.3 µM
CC(=O)OC[C@H]1C2=C(C(=O)C(Br)=C(C(C)C)C2=O)[C@@]2(C)CCC[C@@](C)(COC(C)=O)[C@H]12	1.8 µM	1.1 µM	1.6 µM
CC(C)C1=C(O)C(=O)C2=C(C1=O)[C@H](CO)[C@H]1C(C)(C)CCC[C@]21C	39.9 µM	43.6 µM	35.3 µM
CC(C)C1=C(O)C(=O)[C@]23O[C@@]2(C1=O)[C@H](CO)[C@H]1C(C)(C)CCC[C@@]13C	17.1 µM	19.2 µM	17.1 µM
COC1=C(C(C)C)C(=O)C2=C(C1=O)[C@@]1(C)CCCC(C)(C)[C@@H]1[C@H]2C=O [TAIWANIAQUINONE]	15.4 µM	10.1 µM	11.9 µM
C=C1[C@H]2C(C)(C)CCC[C@]2(C)C2(O)C(=O)C(OC)=C(C(C)C)C(=O)C12O (some centres undefined)	36.4 µM	27.2 µM	36.3 µM
CC(C)C1=CC(=O)C2=C(C=C3C(C)(C)CCC[C@@]32C)C1=O	7.1 µM	15 µM	8.6 µM
C=C1C2=C(C(=O)C(Br)=C(C(C)C)C2=O)[C@@]2(C)CCCC(C)(C)C12O (some centres undefined)	1 µM	1.5 µM	5.2 µM
CC(C)C1=C(Br)C(=O)C2=C(C1=O)[C@H](CO)[C@H]1C(C)(C)CCC[C@]21C	2.1 µM	12.2 µM	6.7 µM
CC(C)C1=C(Br)C(=O)C2=C(C[C@H]3C(C)(C)CCC[C@]23C)C1=O	2.2 µM	11.8 µM	3.2 µM
CC(C)C1=CC(=O)C2=C(C1=O)[C@H](CO)[C@H]1C(C)(C)CCC[C@]21C	15.7 µM	12.5 µM	18 µM
CC(C)C1=CC(=O)C2=C(C[C@H]3C(C)(C)CCC[C@]23C)C1=O	16.1 µM	30.3 µM	6 µM
C=C1C2=C(C(=O)C(OC)=C(C(C)C)C2=O)[C@@]2(C)CCC[C@@](C)(C(=O)OC)[C@H]12	17 µM	19.7 µM	15.7 µM

Continued by falling IC50 (MCF7), values first:

IC50 (MCF7)	IC50 (A549)	Compound	IC50 (T84)
32.1 µM	8.6 µM	COC(=O)[C@]1(C)CCC[C@]2(C)C3=C(C(=O)C(C(C)C)=C(O)C3=O)[C@H](CO)[C@@H]12	23.2 µM
28.6 µM	25.1 µM	CC(C)C1=C(O)C(=O)C2=C(C1=O)[C@H](C=O)[C@H]1C(C)(C)CCC[C@]21C [TAIWANIQUINONE A]	30.9 µM
13.6 µM	21.1 µM	CC(=O)OC[C@H]1C2=C(C(=O)C=C(C(C)C)C2=O)[C@@]2(C)CCCC(C)(C)[C@H]12	28.8 µM
12.6 µM	23.8 µM	C=C1C2=C(C(=O)C(OC)=C(C(C)C)C2=O)[C@@]2(C)CCCC(C)(C)C12O (some centres undefined)	24.9 µM
11.4 µM	12.1 µM	COC(=O)[C@]1(C)CCC[C@]2(C)C3=C(C(=O)C(C(C)C)=C(OC)C3=O)[C@H](C=O)[C@@H]12	12.8 µM
10 µM	22.9 µM	COC(=O)[C@]1(C)CCC[C@]2(C)C3=C(C(=O)C(C(C)C)=C(OC)C3=O)[C@H](CO)[C@@H]12	31.4 µM
4 µM	29.7 µM	CC(=O)OC[C@H]1C2=C(C(=O)C(Br)=C(C(C)C)C2=O)[C@@]2(C)CCCC(C)(C)[C@H]12	29.5 µM
3.2 µM	22.1 µM	CC(C)C1=C(Br)C(=O)C2=C(C=C3C(C)(C)CCC[C@@]32C)C1=O	6.2 µM
2.4 µM	2.4 µM	COC(=O)[C@]1(C)CCC[C@]2(C)C3=C(C(=O)C(C(C)C)=C(Br)C3=O)[C@H](COC(C)=O)[C@@H]12	2.9 µM
1.3 µM	–	C=C1C2=C(C(=O)C(Br)=C(C(C)C)C2=O)[C@@]2(C)CCCC(C)(C)[C@H]12	9.6 µM
